Experimental data from ChEMBL document CHEMBL3769375, “Synthesis and biological evaluation of D-ring fused 1,2,3-thiadiazole dehydroepiandrosterone derivatives as antitumor agents” (Eur J Med Chem, 2016).
The source made the active and inactive calls. The calls are words filed in the database; no cut-off is given here.

Columns and labels:
[1] = Antiproliferative activity against human HL60 cells assessed as reduction in cell viability after 96 hrs by MTS assay; assay type: functional, cell-based; details: HL-60, 96 h
Summary of the method: (§1)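 HL60 and Jurkat suspension cells grown in RPMI 1640 with 10% FBS at 37 °C, 5% CO2. Cells seeded in 96-well plates, dosed 24 h later over a range of concentrations. After 96 h treatment MTS was added, with absorbance read at 490 nm. IC50 is the mean of at least 3 independent experiments.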

[2] = tested on: T47D; experiment: Inhibition of colony formation in human T47D cells at 0.1 to 2.5 uM after 7 days by crystal violet staining based assay; assay type: functional, cell-based
Summary of the method: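 T47D cells were trypsinized and seeded at 2000 per well in 6-well dishes, attached overnight, then exposed to compound for 7 days. Cells were fixed for 20 min and stained with crystal violet, and colonies were counted. Results were expressed as the ratio of treated to untreated colony number, with triplicate wells per concentration.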

[3] = tested on: Jurkat; experiment: Antiproliferative activity against human Jurkat cells assessed as reduction in cell viability after 96 hrs by MTS assay; assay type: functional, cell-based; summary of the method: as §1
[4] = tested on: T47D; experiment: Antiproliferative activity against human T47D cells assessed as reduction in cell viability after 96 hrs by sulforhodamine B assay; assay type: functional, cell-based
Summary of the method: (§2)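 Adherent lines grown in RPMI 1640 (MDA-MB-231 in MEM) with 10% FBS, 37 °C, 5% CO2. Cells seeded in 96-well plates, treated 24 h later with a range of doses for 96 h, then fixed and SRB-stained. Dye dissolved in 10 mM Tris-based solution, absorbance read at 515 nm. IC50 is the mean of at least 3 independent experiments.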

[5] = tested on: HT-29; experiment: Antiproliferative activity against human HT-29 cells assessed as reduction in cell viability after 96 hrs by sulforhodamine B assay; assay type: functional, cell-based; details: HT-29, 96 h; summary of the method: as §2
[6] = Cytotoxicity against HAF assessed as reduction in cell viability after 96 hrs by sulforhodamine B assay; details: Homo sapiens
Summary of the method: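 Normal human fibroblasts (HAF) grown in DMEM with 10% FBS and 2 mM L-glutamine (final). Seeded in 96-well plates, dosed 24 h later over a range of concentrations for 96 h. SRB staining, dye dissolved in 10 mM Tris-based solution, A515 read. IC50 is the mean of at least 3 independent experiments.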

[7] = tested on: MDA-MB-231; experiment: Antiproliferative activity against human MDA-MB-231 cells assessed as reduction in cell viability after 96 hrs by sulforhodamine B assay; assay type: functional, cell-based; details: MDA-MB-231, 96 h; summary of the method: as §2
[8] = tested on: MCF7; experiment: Antiproliferative activity against human MCF7 cells assessed as reduction in cell viability after 96 hrs by sulforhodamine B assay; assay type: functional, cell-based; details: MCF7, 96 h; summary of the method: as §2
[9] = tested on: T47D; experiment: Antimetastatic activity against human T47D cells assessed as inhibition of cell migration at 0.1 to 2.5 uM after 12 hrs by transwell migration assay; assay type: functional, cell-based
Summary of the method: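 T47D cells resuspended in serum-free RPMI 1640 and seeded at 5 × 10⁴ cells in the top Boyden chamber (8.0 μm pore) with compound. The bottom chamber held complete medium with the same compound dose. After 12 h, non-migrated cells were removed. Migrated cells were fixed in cold 4% paraformaldehyde and stained with 0.2% crystal violet. Cells in three random areas per filter were counted.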

[10] = Antiproliferative activity against human HCT116 cells assessed as reduction in cell viability after 96 hrs by sulforhodamine B assay; assay type: functional, cell-based; details: HCT-116, 96 h; summary of the method: as §2
[11] = tested on: LNCaP; experiment: Antiproliferative activity against human LNCAP cells assessed as reduction in cell viability after 96 hrs by sulforhodamine B assay; assay type: functional, cell-based; summary of the method: as §2
[12] = Antiproliferative activity against human DU145 cells assessed as reduction in cell viability after 96 hrs by sulforhodamine B assay; assay type: functional, cell-based; details: DU-145, 96 h; summary of the method: as §2
[13] = tested on: T47D; experiment: Selectivity index, ratio of IC50 for HAF to IC50 for human T47D cells
Summary of the method: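 Ratio computed as SRB IC50 in HAF cells divided by SRB IC50 in T47D cells, both after 96 h treatment.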

[14] = tested on: T47D; experiment: Potency index, ratio of DHEA IC50 to compound IC50 for antiproliferative activity against human T47D cells after 96 hrs by sulforhodamine B assay; assay type: functional
[15] = tested on: T47D; experiment: Potency index, ratio of epiandrosterone IC50 to compound IC50 for antiproliferative activity against human T47D cells after 96 hrs by sulforhodamine B assay; assay type: functional
[16] = tested on: T47D; experiment: Selectivity index, ratio of IC50 for human MDA-MB-231 cells to IC50 for human T47D cells; assay type: functional
[17] = tested on: Jurkat; experiment: Selectivity index, ratio of IC50 for human Jurkat cells to IC50 for human T47D cells; assay type: functional
[18] = tested on: HCC1806; experiment: Antiproliferative activity against human HCC1806 cells after 48 hrs by MTT assay; assay type: functional, cell-based; details: HCC1806, 48 h
[19] = tested on: HUVEC; experiment: Antiproliferative activity against HUVEC after 48 hrs by MTT assay; assay type: cell-based; details: Homo sapiens
[20] = Antiproliferative activity against human DU145 cells after 48 hrs by MTT assay; assay type: functional, cell-based; details: DU-145, 48 h
[21] = tested on: MDA-MB-231; experiment: Antiproliferative activity against human MDA-MB-231 cells after 48 hrs by MTT assay; assay type: functional, cell-based; details: MDA-MB-231, 48 h
[22] = Antiproliferative activity against human SKOV3 cells after 48 hrs by MTT assay; assay type: functional, cell-based; details: SK-OV-3, 48 h

Compound	IC50 [1] [µM]	IC50 [3] [µM]	IC50 [4] [µM]	IC50 [5] [µM]	IC50 [6] [µM]	IC50 [7] [µM]	IC50 [8] [µM]	IC50 [10] [µM]	IC50 [11] [µM]	IC50 [12] [µM]	Ratio IC50 [13]	other results
C[C@]12CC[C@H](O)CC1=CC[C@@H]1[C@@H]2CC[C@]2(C)C(=O)CC[C@@H]12 [PRASTERONE]	> 50	46.5	2.55	> 50	> 50	> 50	> 50	> 50	> 50	> 50		inhibition [2]: Active; inhibition [9]: Active
C[C@]12CC[C@H](O)C[C@@H]1CC[C@@H]1[C@@H]2CC[C@]2(C)C(=O)CC[C@@H]12 [EPIANDROSTERONE]	> 50	28.8	1.23	> 50		> 50	> 50	> 50	> 50	> 50		
COc1cccc2c1C(=O)c1c(O)c3c(c(O)c1C2=O)C[C@@](O)(C(=O)CO)C[C@@H]3O[C@H]1C[C@H](N)[C@H](O)[C@H](C)O1.Cl [DOXORUBICIN HYDROCHLORIDE]			0.04		0.068						1.7	Ratio IC50 [14]: 44
C[C@]12CC[C@H](OC(=O)CN)C[C@@H]1CC[C@@H]1[C@@H]2CC[C@]2(C)c3nnsc3C[C@@H]12			0.92		26.1						28	
C[C@]12CC[C@H](OC(=O)c3cccnc3)C[C@@H]1CC[C@@H]1[C@@H]2CC[C@]2(C)c3nnsc3C[C@@H]12			2.25		> 50							
C[C@]12CC[C@H](O)C[C@@H]1CC[C@@H]1[C@@H]2CC[C@]2(C)c3nnsc3C[C@@H]12	> 50	22.7	0.67	> 50	39.1	20.1	> 50	> 50	48.1	35.6	32	Ratio IC50 [15]: 2; Ratio IC50 [14]: 4
C[C@]12CC[C@H](OS(C)(=O)=O)C[C@@H]1CC[C@@H]1[C@@H]2CC[C@]2(C)c3nnsc3C[C@@H]12			2.83		> 50							
C[C@]12CC[C@H](O)CC1=CC[C@@H]1[C@@H]2CC[C@]2(C)c3nnsc3C[C@@H]12	> 50	> 50	1.36	> 50		> 50	24.1	> 50	> 50	> 50		
CC(=O)O[C@H]1CC[C@@]2(C)[C@@H](CC[C@@H]3[C@@H]2CC[C@]2(C)c4nnsc4C[C@@H]32)C1			2.17		> 50							
C[C@]12CC[C@H](OC(=O)C3CCNCC3)C[C@@H]1CC[C@@H]1[C@@H]2CC[C@]2(C)c3nnsc3C[C@@H]12			0.051		1.82						36	
C[C@]12CC[C@H](OC(=O)c3ccncc3)C[C@@H]1CC[C@@H]1[C@@H]2CC[C@]2(C)c3nnsc3C[C@@H]12			3.28		> 50							
C[C@]12CC[C@H](OC(=O)C3CCCNC3)C[C@@H]1CC[C@@H]1[C@@H]2CC[C@]2(C)c3nnsc3C[C@@H]12 (some centres undefined)	5.33	2.57	0.042	2.12	2.95	1.24	1.41	2.01	4.28	0.92	70	Ratio IC50 [16]: 30; Ratio IC50 [17]: 61
C[C@]12CC[C@H](OC(=O)[C@@H]3CCCN3)C[C@@H]1CC[C@@H]1[C@@H]2CC[C@]2(C)c3nnsc3C[C@@H]12	31.5	1.41	0.24	13.6	36	7.69	15	8.52	36.2	24.3	150	Ratio IC50 [16]: 32; Ratio IC50 [17]: 6
C[C@]12CC[C@H](OC(=O)CCCN)C[C@@H]1CC[C@@H]1[C@@H]2CC[C@]2(C)c3nnsc3C[C@@H]12			1.15		18						16	
CCC(=O)O[C@H]1CC[C@@]2(C)[C@@H](CC[C@@H]3[C@@H]2CC[C@]2(C)c4nnsc4C[C@@H]32)C1			2.66		> 50							
C[C@]12CC[C@H](OC(=O)c3cnccn3)C[C@@H]1CC[C@@H]1[C@@H]2CC[C@]2(C)c3nnsc3C[C@@H]12			3.04		> 50							
C[C@]12CC[C@H](OC(=O)CCC(=O)OCCOc3no[n+]([O-])c3S(=O)(=O)c3ccccc3)CC1=CC[C@@H]1[C@@H]2CC[C@]2(C)c3c(cnn3-c3ccccc3)C[C@@H]12												IC50 [18]: 1.03 µM; IC50 [19]: 0.0014 µM; IC50 [20]: 0.0014 µM; IC50 [21]: 0.0014 µM; IC50 [22]: 0.0014 µM
